Data set [1] has as its target T1, Inhibitor of nuclear factor kappa-B kinase subunit alpha (Mus musculus) (UniProt Q60680).
T1 sequence (whole entry): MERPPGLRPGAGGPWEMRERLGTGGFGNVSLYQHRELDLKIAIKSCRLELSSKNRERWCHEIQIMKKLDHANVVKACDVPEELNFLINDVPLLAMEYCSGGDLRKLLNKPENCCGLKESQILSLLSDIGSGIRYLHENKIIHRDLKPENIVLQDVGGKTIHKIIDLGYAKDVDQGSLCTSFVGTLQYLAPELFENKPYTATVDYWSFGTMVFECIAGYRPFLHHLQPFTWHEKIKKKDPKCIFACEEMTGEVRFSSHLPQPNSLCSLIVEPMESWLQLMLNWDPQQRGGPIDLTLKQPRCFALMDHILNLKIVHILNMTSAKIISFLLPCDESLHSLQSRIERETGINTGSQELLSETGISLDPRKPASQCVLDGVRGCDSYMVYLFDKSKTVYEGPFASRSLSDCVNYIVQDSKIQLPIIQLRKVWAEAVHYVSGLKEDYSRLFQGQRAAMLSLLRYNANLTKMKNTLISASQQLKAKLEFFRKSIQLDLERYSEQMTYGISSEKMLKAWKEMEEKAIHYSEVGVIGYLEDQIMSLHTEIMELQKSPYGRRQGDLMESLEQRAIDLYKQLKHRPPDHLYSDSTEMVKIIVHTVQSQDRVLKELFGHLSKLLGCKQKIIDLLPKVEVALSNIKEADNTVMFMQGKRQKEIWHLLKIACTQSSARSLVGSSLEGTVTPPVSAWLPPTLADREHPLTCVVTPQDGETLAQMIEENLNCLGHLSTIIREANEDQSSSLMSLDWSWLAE
The data set can be described thus: Inhibition of IKKalpha in IKKbeta knockout mouse embryonic fibroblast cells harboring Adv.NF-kB.luc assessed as IL-1beta induced NF-kB transcriptional activation at 100 uM pretreated for 1 hr followed by IL-1beta stimulation for 6 hrs by luciferase reporter gene assay relative to control. Also noted: scale not given: the % may be the effect or the level left. The gist of the method:
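IKKβ knockout MEFs infected with Adv.NF-kB.luc (up to 300 pfu/cell, 24 h, 10% DMEM), replated and serum-starved 24 h. Pretreated 1 h with compound, then IL-1β (10 ng/mL) for 6 h. Lysis buffer contained 0.2 mM luciferin, and luminescence was read as RLU. Results are expressed as % of IL-1β + DMSO stimulation.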

Data set [2] concerns the target T2, Inhibitor of nuclear factor kappa-B kinase subunit beta (Homo sapiens, UniProt O14920).
T2 sequence (O14920 whole entry): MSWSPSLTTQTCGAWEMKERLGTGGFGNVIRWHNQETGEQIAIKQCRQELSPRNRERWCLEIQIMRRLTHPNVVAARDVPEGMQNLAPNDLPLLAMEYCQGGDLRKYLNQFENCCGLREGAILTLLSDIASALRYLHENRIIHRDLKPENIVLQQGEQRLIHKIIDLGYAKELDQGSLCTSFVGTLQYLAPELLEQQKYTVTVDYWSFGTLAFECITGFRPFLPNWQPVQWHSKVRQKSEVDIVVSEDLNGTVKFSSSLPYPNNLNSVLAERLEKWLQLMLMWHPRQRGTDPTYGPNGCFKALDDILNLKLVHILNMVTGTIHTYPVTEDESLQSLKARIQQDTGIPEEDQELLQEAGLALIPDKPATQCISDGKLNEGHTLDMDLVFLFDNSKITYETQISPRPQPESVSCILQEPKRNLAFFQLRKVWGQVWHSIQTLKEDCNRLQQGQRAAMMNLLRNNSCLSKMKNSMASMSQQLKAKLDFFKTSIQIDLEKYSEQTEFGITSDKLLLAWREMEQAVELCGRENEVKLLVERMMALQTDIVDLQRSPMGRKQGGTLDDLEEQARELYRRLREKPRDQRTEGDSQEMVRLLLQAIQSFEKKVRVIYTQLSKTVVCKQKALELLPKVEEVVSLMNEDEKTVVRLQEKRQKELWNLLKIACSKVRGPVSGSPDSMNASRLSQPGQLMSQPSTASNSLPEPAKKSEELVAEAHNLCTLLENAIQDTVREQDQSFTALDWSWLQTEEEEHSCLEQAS
The data set is described as follows: Inhibition of IKKbeta in human U2OS cells assessed as decrease in TNFalpha induced p65 phosphorylation at ser536 residues at 100 uM preincubated for 1 hr followed by TNFalpha stimulation for 30 mins by Western blot analysis. The format is cell-based. The settings on record: 0.5 h. The gist of the method:
(§1)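 U2OS cells were grown in McCoy's 5A medium at 37 °C under 5% CO2 and made quiescent by 24 h serum deprivation. They were then pretreated with compound before agonist stimulation in serum-free medium. Phospho-p100, IκBα levels and phospho-p65 (Ser536) were assessed by Western blot.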
(In western blotting, separated proteins are transferred to a membrane and probed.)

In data set [3] the target is T3, Inhibitor of nuclear factor kappa-B kinase subunit alpha (Homo sapiens, UniProt O15111).
T3 sequence (O15111 whole entry): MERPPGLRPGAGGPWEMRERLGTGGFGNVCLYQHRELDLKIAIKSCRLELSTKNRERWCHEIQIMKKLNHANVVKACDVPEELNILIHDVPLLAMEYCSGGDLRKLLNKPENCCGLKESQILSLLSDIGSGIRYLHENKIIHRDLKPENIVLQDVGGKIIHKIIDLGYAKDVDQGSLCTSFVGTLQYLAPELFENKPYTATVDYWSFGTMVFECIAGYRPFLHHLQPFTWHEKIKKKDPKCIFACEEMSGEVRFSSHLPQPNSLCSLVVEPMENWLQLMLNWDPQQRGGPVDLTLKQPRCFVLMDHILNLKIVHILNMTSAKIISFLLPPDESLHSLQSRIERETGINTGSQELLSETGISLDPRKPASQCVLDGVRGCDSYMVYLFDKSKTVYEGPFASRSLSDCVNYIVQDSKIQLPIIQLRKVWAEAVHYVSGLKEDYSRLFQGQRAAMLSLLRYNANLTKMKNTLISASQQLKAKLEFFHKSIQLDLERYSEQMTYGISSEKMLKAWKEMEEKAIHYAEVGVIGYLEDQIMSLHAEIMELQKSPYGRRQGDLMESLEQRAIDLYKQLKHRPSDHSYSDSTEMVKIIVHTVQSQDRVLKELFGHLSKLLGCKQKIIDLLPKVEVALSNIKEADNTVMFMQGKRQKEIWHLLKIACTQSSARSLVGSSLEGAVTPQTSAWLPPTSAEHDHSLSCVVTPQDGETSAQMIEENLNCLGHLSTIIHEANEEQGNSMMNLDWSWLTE
The data set can be described thus: (§2) Inhibition of IKKalpha in human U2OS cells assessed as decrease in FCS induced p100 phosphorylation at ser866/870 residues preincubated for 1 hr followed by FCS stimulation for 4 hrs by Western blot analysis. The format is cell-based. The gist of the method:
as §1

Data set [4] has as its target T4, Inhibitor of nuclear factor kappa-B kinase subunit alpha (Homo sapiens) (UniProt O15111).
T4 sequence (whole entry): T3 sequence (O15111 whole entry)
The data set is described as §2. The format is cell-based. The gist of the method: as §1

In data set [5] the target is T2, Inhibitor of nuclear factor kappa-B kinase subunit beta. The data set can be described thus: Inhibition of recombinant full length human IKKbeta expressed in baculovirus infected sf9 insect cells using biotinylated IkBalpha as substrate after 60 mins by DELFIA. The gist of the method:
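Recombinant IKKβ (37 nM) was incubated with biotinylated IκB-α (Ser32) peptide (0.375 μM) and 40 μM ATP in Tris-HCl pH 7.5 with MgCl2, EDTA, DTT and BSA for 60 min at 30 °C. The reaction was quenched with EDTA and captured on streptavidin. Detection used anti-phospho-IκBα (Ser32/36) mAb plus Eu-anti-mouse IgG, read by time-resolved fluorescence (340/615 nm). Apparent Ki was obtained via Cheng–Prusoff, n=3.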

Data set [6] concerns the target T3, Inhibitor of nuclear factor kappa-B kinase subunit alpha. The data set is described as follows: Inhibition of recombinant human N-terminal GST-tagged IKKalpha (1 to 745 residues) expressed in baculovirus expression system using biotinylated IkBalpha as substrate after 60 mins by DELFIA.
In data set [7] the target is T2, Inhibitor of nuclear factor kappa-B kinase subunit beta. The data set is described as follows: Inhibition of IKKbeta in human U2OS cells assessed as TNFalpha induced IkBalpha degradation at 100 uM preincubated for 1 hr followed by TNFalpha stimulation for 30 mins by Western blot analysis. The class given is cell-based. The settings on record: 0.5 h. The gist of the method:
as §1

We go through one compound from ChEMBL document CHEMBL4038327, “Inhibitory Kappa B Kinase α (IKKα) Inhibitors That Recapitulate Their Selectivity in Cells against Isoform-Related Biomarkers” (J Med Chem, 2017).

As usually defined, the IC50 is the point on the concentration scale where inhibition reaches its midpoint. Broadly, the Ki is a dissociation constant, usually derived from enzyme kinetics or from competition with a known ligand.

Turning to `N#Cc1c[nH]c2nc(N)nc(-c3ccc(CO)cc3)c12`, the Activity in data set [1] amounted to 18.8%. Also, the “inhibition (INH)” value in data set [2] and in data set [7] was “Not Active” each time. The concentration for half-maximal inhibition (IC50) in data set [3] is 13900 to 19100 nM. In addition, the inhibition result in data set [4] was “Dose-dependent effect”. Further, the Ki in data set [5] came to 2300 nM; in data set [6], 650 nM.
